From ChEMBL document CHEMBL4431340, “Pyridyl-alanine as a Hydrophilic, Aromatic Element in Peptide Structural Optimization” (J Med Chem, 2016)
Active and inactive are the calls of the source. The calls are words filed in the database; no cut-off is given here. Non-standard residues stand in square brackets, D forms with d. Residues, ends and D or L forms follow the SMILES beside them. 3Pal = N[C@@H](Cc1cccnc1)C(=O)O; Aib = CC(C)(N)C(=O)O

Key:
[1] = Aqueous solubility of the compound in PBS assessed as precipitate formation at pH 7 after 1 hr; conditions: buffer, pH 7, 1 h
[2] = Aqueous solubility of the compound in PBS at 1 to 10 mg/ml assessed as precipitate formation at pH 7 at 4 degC after 7 days; type: physicochemical; conditions: buffer, pH 7, 168 h
[3] = tested on: Rattus norvegicus; test: Antihypoglycemic activity in lean Wistar rat assessed as prevention of insulin-induced glucose reduction at 15 nmol/kg, ip after 60 mins by glucometer; type: functional, organism-based
Method in brief: (§1)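 Lean rats received a fixed insulin dose chosen to induce hypoglycemia, together with peptide or vehicle. Blood glucose was followed for 60 min after administration. Groups were compared by one-way ANOVA with Dunnett's test against the insulin group, with P < 0.05 taken as significant.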

[4] = tested on: Rattus norvegicus; test: Antihypoglycemic activity in lean Wistar rat assessed as prevention of insulin-induced glucose reduction at 15 nmol/kg, ip after 30 mins by glucometer; type: functional, organism-based
Method in brief: as §1

[5] = tested on: Rattus norvegicus; test: Hyperglycemic activity in lean Wistar rat assessed as elevation of plasma glucose levels at 10 nmol/kg, ip after 120 mins in absence of insulin by glucometer; type: functional, organism-based
[6] = target: Glucagon receptor (Homo sapiens) (UniProt P47871); test: Activation of glucagon receptor (unknown origin) transfected in HEK293 cells co-transfected with luciferase reporter gene linked CRE element assessed as compound EC50 preincubated in PBS buffer for 4 weeks at elevated temperature and pH 7 followed by protein addition measured after 5 hrs in presence of luclite substrate by liquid scintillation counting relative to control; type: functional, cell-based
Method in brief: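 Analog incubated at 2.0 mg/mL in 50 mM sodium phosphate, 150 mM NaCl at pH 7 (also pH 5, 6), 37 °C, stirred at 200 rpm for 1 and 4 weeks. T=0 reference kept at -45 °C. […] Cells exposed to serial dilutions for 5 h at 37 °C, then LucLite luminescence read. Reported as percent change in EC50.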

[7] = tested on: Sus scrofa; test: Antihypoglycemic activity in diabetic Yucatan pig assessed as prevention of insulin detemir-induced blood glucose reduction at 10 nmol/kg, sc administered 240 mins post insulin detemir challenge measured during compound dosing by glucometer

Sequence of Glucagon receptor (Homo sapiens) (P47871 whole entry): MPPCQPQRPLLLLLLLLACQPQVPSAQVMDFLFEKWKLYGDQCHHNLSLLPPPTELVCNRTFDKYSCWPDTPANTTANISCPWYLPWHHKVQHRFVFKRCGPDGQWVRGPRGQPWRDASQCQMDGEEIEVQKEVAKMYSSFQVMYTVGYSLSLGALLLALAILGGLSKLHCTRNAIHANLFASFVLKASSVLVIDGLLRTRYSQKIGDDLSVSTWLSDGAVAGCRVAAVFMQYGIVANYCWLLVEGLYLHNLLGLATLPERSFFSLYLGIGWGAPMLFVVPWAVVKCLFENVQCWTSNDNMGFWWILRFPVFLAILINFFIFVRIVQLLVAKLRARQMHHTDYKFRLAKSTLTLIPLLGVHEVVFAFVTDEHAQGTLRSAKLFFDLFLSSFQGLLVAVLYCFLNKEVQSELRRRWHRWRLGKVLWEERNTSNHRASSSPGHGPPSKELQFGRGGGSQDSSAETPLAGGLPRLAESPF

Molecule | solubility [1] [mg/mL] | solubility [2] | further results
CSCC[C@H](NC(=O)[C@H](CC(C)C)NC(=O)[C@H](Cc1c[nH]c2ccccc12)NC(=O)[C@H](CCC(N)=O)NC(=O)[C@@H](NC(=O)[C@H](Cc1ccccc1)NC(=O)[C@H](CC(=O)O)NC(=O)[C@H](CCC(N)=O)NC(=O)[C@H](C)NC(=O)[C@H](CCCNC(=N)N)NC(=O)[C@H](CCCNC(=N)N)NC(=O)C(C)(C)NC(=O)[C@H](CC(=O)O)NC(=O)[C@H](CC(C)C)NC(=O)[C@H](Cc1ccncc1)NC(=O)[C@H](CCCCN)NC(=O)[C@H](CO)NC(=O)[C@H](Cc1ccncc1)NC(=O)[C@H](CC(=O)O)NC(=O)[C@H](CO)NC(=O)[C@@H](NC(=O)[C@H](Cc1ccccc1)NC(=O)[C@@H](NC(=O)CNC(=O)[C@H](CCC(N)=O)NC(=O)[C@H](CO)NC(=O)[C@@H](N)Cc1cnc[nH]1)[C@@H](C)O)[C@@H](C)O)C(C)C)C(=O)N[C@@H](CC(N)=O)C(=O)N[C@H](C(=O)O)[C@@H](C)O | > 15 | Soluble | 
CSCC[C@H](NC(=O)[C@H](CC(C)C)NC(=O)[C@H](Cc1c[nH]c2ccccc12)NC(=O)[C@H](CCC(N)=O)NC(=O)[C@@H](NC(=O)[C@H](Cc1ccccc1)NC(=O)[C@H](CC(=O)O)NC(=O)[C@H](CCC(N)=O)NC(=O)[C@H](C)NC(=O)[C@H](CCCNC(=N)N)NC(=O)[C@H](CCCNC(=N)N)NC(=O)C(C)(C)NC(=O)[C@H](CC(=O)O)NC(=O)[C@H](CC(C)C)NC(=O)[C@H](Cc1ccncc1)NC(=O)[C@H](CCCCN)NC(=O)[C@H](CO)NC(=O)[C@H](Cc1ccncc1)NC(=O)[C@H](CC(=O)O)NC(=O)[C@H](CO)NC(=O)[C@@H](NC(=O)[C@H](Cc1ccncc1)NC(=O)[C@@H](NC(=O)CNC(=O)[C@H](CCC(N)=O)NC(=O)[C@H](CO)NC(=O)[C@@H](N)Cc1cnc[nH]1)[C@@H](C)O)[C@@H](C)O)C(C)C)C(=O)N[C@@H](CC(N)=O)C(=O)N[C@H](C(=O)O)[C@@H](C)O | > 15 | Soluble | 
GLUCAGON |  |  | Activity [3]: Active; Activity [4]: inactive; Activity [5]: Active
CSCC[C@H](NC(=O)[C@H](CC(C)C)NC(=O)[C@H](Cc1c[nH]c2ccccc12)NC(=O)[C@H](CCC(N)=O)NC(=O)[C@@H](NC(=O)[C@H](Cc1ccccc1)NC(=O)[C@H](CC(=O)O)NC(=O)[C@H](CCC(N)=O)NC(=O)[C@H](C)NC(=O)[C@H](CCCNC(=N)N)NC(=O)[C@H](CCCNC(=N)N)NC(=O)C(C)(C)NC(=O)[C@H](CC(=O)O)NC(=O)[C@H](CC(C)C)NC(=O)[C@H](Cc1cccnc1)NC(=O)[C@H](CCCCN)NC(=O)[C@H](CO)NC(=O)[C@H](Cc1cccnc1)NC(=O)[C@H](CC(=O)O)NC(=O)[C@H](CO)NC(=O)[C@@H](NC(=O)[C@H](Cc1cccnc1)NC(=O)[C@@H](NC(=O)CNC(=O)[C@H](CCC(N)=O)NC(=O)[C@H](CO)NC(=O)[C@@H](N)Cc1cnc[nH]1)[C@@H](C)O)[C@@H](C)O)C(C)C)C(=O)N[C@@H](CC(N)=O)C(=O)N[C@H](C(=O)O)[C@@H](C)O | > 15 | Soluble | Activity [3]: Active; Activity [6]: 82%; Activity [7]: Active; Activity [4]: inactive; Activity [5]: Active
CSCC[C@H](NC(=O)[C@H](CC(C)C)NC(=O)[C@H](Cc1c[nH]c2ccccc12)NC(=O)[C@H](CCC(N)=O)NC(=O)[C@@H](NC(=O)[C@H](Cc1cccnc1)NC(=O)[C@H](CC(=O)O)NC(=O)[C@H](CCC(N)=O)NC(=O)[C@H](C)NC(=O)[C@H](CCCNC(=N)N)NC(=O)[C@H](CCCNC(=N)N)NC(=O)C(C)(C)NC(=O)[C@H](CC(=O)O)NC(=O)[C@H](CC(C)C)NC(=O)[C@H](Cc1cccnc1)NC(=O)[C@H](CCCCN)NC(=O)[C@H](CO)NC(=O)[C@H](Cc1cccnc1)NC(=O)[C@H](CC(=O)O)NC(=O)[C@H](CO)NC(=O)[C@@H](NC(=O)[C@H](Cc1cccnc1)NC(=O)[C@@H](NC(=O)CNC(=O)[C@H](CCC(N)=O)NC(=O)[C@H](CO)NC(=O)[C@@H](N)Cc1cnc[nH]1)[C@@H](C)O)[C@@H](C)O)C(C)C)C(=O)N[C@@H](CC(N)=O)C(=O)N[C@H](C(=O)O)[C@@H](C)O (H-HSQGT[3Pal]TSD[3Pal]SK[3Pal]LD[Aib]RRAQD[3Pal]VQWLMNT-OH) | > 15 | Soluble | 

More lines, main results first:

solubility [1] [mg/mL] | solubility [2] | Molecule | further results
> 1 |  | CSCC[C@H](NC(=O)[C@H](CC(C)C)NC(=O)[C@H](Cc1c[nH]c2ccccc12)NC(=O)[C@H](CCC(N)=O)NC(=O)[C@@H](NC(=O)[C@H](Cc1ccccc1)NC(=O)[C@H](CC(=O)O)NC(=O)[C@H](CCC(N)=O)NC(=O)[C@H](C)NC(=O)[C@H](CCCNC(=N)N)NC(=O)[C@H](CCCNC(=N)N)NC(=O)C(C)(C)NC(=O)[C@H](CC(=O)O)NC(=O)[C@H](CC(C)C)NC(=O)[C@H](Cc1ccc(O)cc1)NC(=O)[C@H](CCCCN)NC(=O)[C@H](CO)NC(=O)[C@H](Cc1cccnc1)NC(=O)[C@H](CC(=O)O)NC(=O)[C@H](CO)NC(=O)[C@@H](NC(=O)[C@H](Cc1ccccc1)NC(=O)[C@@H](NC(=O)CNC(=O)[C@H](CCC(N)=O)NC(=O)[C@H](CO)NC(=O)[C@@H](N)Cc1cnc[nH]1)[C@@H](C)O)[C@@H](C)O)C(C)C)C(=O)N[C@@H](CC(N)=O)C(=O)N[C@H](C(=O)O)[C@@H](C)O | 
> 1 |  | CSCC[C@H](NC(=O)[C@H](CC(C)C)NC(=O)[C@H](Cc1c[nH]c2ccccc12)NC(=O)[C@H](CCC(N)=O)NC(=O)[C@@H](NC(=O)[C@H](Cc1ccccc1)NC(=O)[C@H](CC(=O)O)NC(=O)[C@H](CCC(N)=O)NC(=O)[C@H](C)NC(=O)[C@H](CCCNC(=N)N)NC(=O)[C@H](CCCNC(=N)N)NC(=O)C(C)(C)NC(=O)[C@H](CC(=O)O)NC(=O)[C@H](CC(C)C)NC(=O)[C@H](Cc1cccnc1)NC(=O)[C@H](CCCCN)NC(=O)[C@H](CO)NC(=O)[C@H](Cc1ccc(O)cc1)NC(=O)[C@H](CC(=O)O)NC(=O)[C@H](CO)NC(=O)[C@@H](NC(=O)[C@H](Cc1ccccc1)NC(=O)[C@@H](NC(=O)CNC(=O)[C@H](CCC(N)=O)NC(=O)[C@H](CO)NC(=O)[C@@H](N)Cc1cnc[nH]1)[C@@H](C)O)[C@@H](C)O)C(C)C)C(=O)N[C@@H](CC(N)=O)C(=O)N[C@H](C(=O)O)[C@@H](C)O | 
> 1 |  | CSCC[C@H](NC(=O)[C@H](CC(C)C)NC(=O)[C@H](Cc1c[nH]c2ccccc12)NC(=O)[C@H](CCC(N)=O)NC(=O)[C@@H](NC(=O)[C@H](Cc1ccccc1)NC(=O)[C@H](CC(=O)O)NC(=O)[C@H](CCC(N)=O)NC(=O)[C@H](C)NC(=O)[C@H](CCCNC(=N)N)NC(=O)[C@H](CCCNC(=N)N)NC(=O)C(C)(C)NC(=O)[C@H](CC(=O)O)NC(=O)[C@H](CC(C)C)NC(=O)[C@H](Cc1ccncc1)NC(=O)[C@H](CCCCN)NC(=O)[C@H](CO)NC(=O)[C@H](Cc1ccc(O)cc1)NC(=O)[C@H](CC(=O)O)NC(=O)[C@H](CO)NC(=O)[C@@H](NC(=O)[C@H](Cc1ccccc1)NC(=O)[C@@H](NC(=O)CNC(=O)[C@H](CCC(N)=O)NC(=O)[C@H](CO)NC(=O)[C@@H](N)Cc1cnc[nH]1)[C@@H](C)O)[C@@H](C)O)C(C)C)C(=O)N[C@@H](CC(N)=O)C(=O)N[C@H](C(=O)O)[C@@H](C)O | 
> 1 |  | CSCC[C@H](NC(=O)[C@H](CC(C)C)NC(=O)[C@H](Cc1c[nH]c2ccccc12)NC(=O)[C@H](CCC(N)=O)NC(=O)[C@@H](NC(=O)[C@H](Cc1ccccc1)NC(=O)[C@H](CC(=O)O)NC(=O)[C@H](CCC(N)=O)NC(=O)[C@H](C)NC(=O)[C@H](CCCNC(=N)N)NC(=O)[C@H](CCCNC(=N)N)NC(=O)C(C)(C)NC(=O)[C@H](CC(=O)O)NC(=O)[C@H](CC(C)C)NC(=O)[C@H](Cc1ccc(O)cc1)NC(=O)[C@H](CCCCN)NC(=O)[C@H](CO)NC(=O)[C@H](Cc1ccc(O)cc1)NC(=O)[C@H](CC(=O)O)NC(=O)[C@H](CO)NC(=O)[C@@H](NC(=O)[C@H](Cc1cccnc1)NC(=O)[C@@H](NC(=O)CNC(=O)[C@H](CCC(N)=O)NC(=O)[C@H](CO)NC(=O)[C@@H](N)Cc1cnc[nH]1)[C@@H](C)O)[C@@H](C)O)C(C)C)C(=O)N[C@@H](CC(N)=O)C(=O)N[C@H](C(=O)O)[C@@H](C)O | 
> 15 |  | CSCC[C@H](NC(=O)[C@H](CC(C)C)NC(=O)[C@H](Cc1c[nH]c2ccccc12)NC(=O)[C@H](CCC(N)=O)NC(=O)[C@@H](NC(=O)[C@H](Cc1ccccc1)NC(=O)[C@H](CC(=O)O)NC(=O)[C@H](CCC(N)=O)NC(=O)[C@H](C)NC(=O)[C@H](CCCNC(=N)N)NC(=O)[C@H](CCCNC(=N)N)NC(=O)C(C)(C)NC(=O)[C@H](CC(=O)O)NC(=O)[C@H](CC(C)C)NC(=O)[C@H](Cc1cccnc1)NC(=O)[C@H](CCCCN)NC(=O)[C@H](CO)NC(=O)[C@H](Cc1cccnc1)NC(=O)[C@H](CC(=O)O)NC(=O)[C@H](CO)NC(=O)[C@@H](NC(=O)[C@H](Cc1ccccc1)NC(=O)[C@@H](NC(=O)CNC(=O)[C@H](CCC(N)=O)NC(=O)[C@H](CO)NC(=O)[C@@H](N)Cc1cnc[nH]1)[C@@H](C)O)[C@@H](C)O)C(C)C)C(=O)N[C@@H](CC(N)=O)C(=O)N[C@H](C(=O)O)[C@@H](C)O | 
